Data reported in ChEMBL document CHEMBL1136809, “Synthesis and structure-affinity relationships of novel N-(1-ethyl-4-methylhexahydro-1,4-diazepin-6-yl)pyridine-3-carboxamides with potent serotonin 5-HT3 and dopamine D2 receptor antagonistic activity” (J Med Chem, 2003).
pIC50, pKi: −log10 of the molar value.

Legend:
[1] = target: T1, 5-hydroxytryptamine receptor 4 (Cavia porcellus, UniProt O70528); test: Inhibition of [3H]GR-113808 binding to guinea pig striatum 5-hydroxytryptamine 4 receptor; assay type: tissue-based
T1 sequence (O70528 whole entry): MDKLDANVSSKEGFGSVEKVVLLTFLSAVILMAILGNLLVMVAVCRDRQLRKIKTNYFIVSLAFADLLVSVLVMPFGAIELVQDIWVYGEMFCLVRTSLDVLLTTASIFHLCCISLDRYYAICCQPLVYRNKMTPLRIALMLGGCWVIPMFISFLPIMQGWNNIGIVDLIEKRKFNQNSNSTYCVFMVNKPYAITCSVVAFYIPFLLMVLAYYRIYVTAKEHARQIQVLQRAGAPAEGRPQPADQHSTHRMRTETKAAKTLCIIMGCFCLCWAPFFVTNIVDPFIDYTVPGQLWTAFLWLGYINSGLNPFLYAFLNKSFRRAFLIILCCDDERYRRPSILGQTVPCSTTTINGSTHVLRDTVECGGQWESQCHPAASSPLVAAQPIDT

[2] = tested on: Canis familiaris; test: Percent inhibition of apomorphine (0.3 mg/kg) induced emesis in dogs when 1 mg/kg of compound administered perorally; assay type: functional; conditions: Canis lupus familiaris, route oral
Procedure, shortened: (§1)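 Male beagle dogs weighing 10–16 kg, in groups of three to six, were pretreated orally with test compound. Apomorphine hydrochloride (0.3 mg/kg) was injected subcutaneously 2 h later to elicit emesis.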

[3] = target: T2, Serotonin 3 (5-HT3) receptor (Rattus norvegicus, UniProt P35563+Q9JJ16); test: Concentration required to inhibit the binding of radioligand [3H]GR-65630 to serotonin 5-hydroxytryptamine-3 receptor (5-HT 3 receptor)in rat brain cortical membrane; assay type: tissue-based
T2 sequence (P35563 whole entry): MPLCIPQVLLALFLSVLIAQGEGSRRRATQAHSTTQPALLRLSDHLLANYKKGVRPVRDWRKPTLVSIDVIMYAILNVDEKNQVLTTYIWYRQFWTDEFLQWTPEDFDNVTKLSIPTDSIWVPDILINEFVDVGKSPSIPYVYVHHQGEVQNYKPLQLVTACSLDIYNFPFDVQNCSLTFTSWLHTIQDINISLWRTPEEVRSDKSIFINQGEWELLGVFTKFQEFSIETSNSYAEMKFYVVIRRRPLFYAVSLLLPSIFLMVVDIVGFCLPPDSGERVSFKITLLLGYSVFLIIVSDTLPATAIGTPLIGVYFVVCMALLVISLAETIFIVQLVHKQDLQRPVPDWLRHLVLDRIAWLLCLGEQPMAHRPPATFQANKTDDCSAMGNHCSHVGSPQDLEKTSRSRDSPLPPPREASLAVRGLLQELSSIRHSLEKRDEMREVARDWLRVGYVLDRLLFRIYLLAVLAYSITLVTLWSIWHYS
T2 sequence (Q9JJ16 whole entry): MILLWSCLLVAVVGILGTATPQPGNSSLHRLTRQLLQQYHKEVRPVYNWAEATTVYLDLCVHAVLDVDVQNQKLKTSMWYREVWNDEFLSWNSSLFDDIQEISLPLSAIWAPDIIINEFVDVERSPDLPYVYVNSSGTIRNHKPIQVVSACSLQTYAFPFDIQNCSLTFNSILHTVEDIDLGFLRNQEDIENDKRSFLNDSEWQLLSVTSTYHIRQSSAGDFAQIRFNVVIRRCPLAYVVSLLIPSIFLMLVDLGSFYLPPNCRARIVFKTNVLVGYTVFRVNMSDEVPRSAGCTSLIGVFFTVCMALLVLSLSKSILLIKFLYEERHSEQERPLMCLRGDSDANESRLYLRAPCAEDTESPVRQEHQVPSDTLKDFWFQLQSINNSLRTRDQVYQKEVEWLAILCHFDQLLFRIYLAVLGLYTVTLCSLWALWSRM

[4] = target: T3, D(2) dopamine receptor (Rattus norvegicus, UniProt P61169); test: Inhibition of the binding of radioligand [3H]spiperone to dopamine receptor D2 in rat brain synaptic membrane; assay type: cell membranes
T3 sequence (P61169 whole entry): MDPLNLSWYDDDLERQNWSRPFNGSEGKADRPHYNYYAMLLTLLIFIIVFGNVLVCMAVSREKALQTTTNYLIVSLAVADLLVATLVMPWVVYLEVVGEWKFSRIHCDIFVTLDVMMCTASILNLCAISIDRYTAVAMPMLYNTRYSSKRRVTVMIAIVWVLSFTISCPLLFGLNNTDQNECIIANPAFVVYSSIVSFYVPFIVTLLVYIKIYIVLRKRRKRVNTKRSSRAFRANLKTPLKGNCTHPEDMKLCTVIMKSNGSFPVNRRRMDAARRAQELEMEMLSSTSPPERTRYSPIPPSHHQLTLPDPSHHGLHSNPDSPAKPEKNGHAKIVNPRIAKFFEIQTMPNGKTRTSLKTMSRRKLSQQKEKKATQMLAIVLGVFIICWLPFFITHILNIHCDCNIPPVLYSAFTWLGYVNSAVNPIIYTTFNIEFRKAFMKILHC

[5] = target: T2, Serotonin 3 (5-HT3) receptor; test: Inhibition of [3H]GR-65630 binding to rat cortical membrane serotonin 5-hydroxytryptamine 3 receptor
[6] = target: T3, D(2) dopamine receptor; test: Affinity towards Dopamine receptor D2 in rat striatum using [3H]spiperone as radioligand; assay type: tissue-based
[7] = target: T1, 5-hydroxytryptamine receptor 4; test: Concentration of compound required to inhibit the binding of radioligand [3H]GR-113808 to 5-hydroxytryptamine 4 receptor in guinea-pig striatum; assay type: tissue-based
[8] = target: T4, D(3) dopamine receptor (Rattus norvegicus, UniProt P19020); test: Concentration of compound required to inhibit the binding of radioligand [3H](R)-7-OH-DPAT to Dopamine receptor D3 in rat striatum; assay type: tissue-based
T4 sequence (P19020 whole entry): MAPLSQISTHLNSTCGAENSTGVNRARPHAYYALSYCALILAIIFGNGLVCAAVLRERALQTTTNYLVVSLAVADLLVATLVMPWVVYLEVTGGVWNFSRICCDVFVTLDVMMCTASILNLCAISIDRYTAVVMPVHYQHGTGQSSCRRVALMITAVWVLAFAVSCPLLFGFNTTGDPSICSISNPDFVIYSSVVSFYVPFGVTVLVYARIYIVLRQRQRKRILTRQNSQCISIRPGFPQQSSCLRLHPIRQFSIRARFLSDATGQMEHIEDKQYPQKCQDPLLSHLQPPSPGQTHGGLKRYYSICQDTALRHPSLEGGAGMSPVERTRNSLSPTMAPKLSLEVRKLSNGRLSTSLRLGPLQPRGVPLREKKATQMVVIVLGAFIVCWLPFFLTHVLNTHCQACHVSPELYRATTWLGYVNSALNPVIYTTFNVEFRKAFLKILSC

[9] = target: T1, 5-hydroxytryptamine receptor 4; test: Concentration of compound required to inhibit the binding of radioligand [3H]GR-113808 to serotonin 5-hydroxytryptamine 4 receptor in guinea-pig striatum; assay type: tissue-based
[10] = tested on: Canis familiaris; test: Effective dose for inhibition of apomorphine (0.3 mg/kg) induced emesis in dogs when 1 mg/kg of compound administered perorally; assay type: functional, Canis lupus familiaris; conditions: route oral; procedure, shortened: as §1
[11] = target: T2, Serotonin 3 (5-HT3) receptor; test: Concentration of compound required to inhibit the binding of radioligand [3H]GR-65630 to 5-hydroxytryptamine 3 receptor in rat brain cortical membrane; assay type: cell membranes
Procedure, shortened: (§2)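 Displacement of [³H]GR65630 from rat cerebral cortex membranes, following an earlier [³H]quipazine binding protocol. IC50, the concentration giving 50% inhibition of specific binding, in nM by probit (linear regression) analysis. Values given as mean with 95% confidence limits.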

[12] = target: T3, D(2) dopamine receptor; test: Affinity of compound towards Dopamine receptor D2 in rat striatum using [3H]spiperone as radioligand; assay type: tissue-based
Procedure, shortened: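 Competition binding against [3H]spiperone in rat striatal (brain synaptic) membranes. IC50 is the concentration giving 50% inhibition of specific radioligand binding, in nM, derived by linear regression (Probit analysis). Reported as mean with 95% confidence limits.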

[13] = target: T1, 5-hydroxytryptamine receptor 4; test: Concentration of compound required to inhibit the binding of radioligand [3H]GR-113808 to 5-hydroxytryptamine 4 receptor in guinea pig striatum; assay type: tissue-based
[14] = target: T4, D(3) dopamine receptor; test: Concentration of compound required to inhibit the binding of radioligand [3H](R)-7-OH-DPAT to Dopamine receptor D3 in rat striatum.
[15] = target: T2, Serotonin 3 (5-HT3) receptor; test: Concentration of compound required to inhibit the binding of radioligand [3H]GR-65630 to serotonin 5-hydroxytryptamine 3 receptor in rat cortical membrane; assay type: cell membranes; procedure, shortened: as §2
[16] = target: T3, D(2) dopamine receptor; test: Concentration of compound required to inhibit the binding of radioligand [3H]-spiperone to Dopamine receptor D2 in rat striatum; assay type: tissue-based
Procedure, shortened: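 Competition binding against [³H]spiperone in rat striatum. IC50, the concentration inhibiting 50% of specific radioligand binding, in nM by probit (linear regression) analysis. Reported as mean with 95% confidence limits.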

[17] = Canis lupus familiaris, read-out: ED50

| SMILES | pKi [1] | inhibition in vivo at 1 mg/kg [2] [%] | pIC50 [3] | pIC50 [4] | further results |
| --- | --- | --- | --- | --- | --- |
| COc1cc(N)c(Cl)cc1C(=O)NC1CCN(C)CC1 | 6.08 | – | – | – | – |
| CCN1CCN(C)C[C@@H](NC(=O)c2cc(Cl)c(NC)nc2OC)C1 | – | 52 | – | – | – |
| CNc1nc(OC)c(C(=O)NC2CN(C)CCN(C)C2)cc1Cl | – | 20 | 8.89 | 6.86 | – |
| CCN1CCN(C)C[C@@H](NC(=O)c2cc(Cl)c(OC)nc2NC)C1 | – | – | < 7.00 | < 6.00 | – |
| CCOc1nc(NC)c(Cl)cc1C(=O)NC1CN(C)CCN(CC)C1 (stereo not drawn) | – | 40 | 9.26 | 7.37 | – |
| CCN1CCN(C)CC(NC(=O)c2cc(Br)c(NC)nc2OC)C1 (stereo not drawn) | – | – | 9.01 | – | – |
| Cc1nccn1CC1CCc2c(c3ccccc3n2C)C1=O (stereo not drawn) [ONDANSETRON] | – | – | – | < 6.00 | – |
| COc1cc(N)c(Cl)cc1C(=O)NC1CC2CCC(C1)N2C (stereo in doubt; 2) | < 6.00 | – | – | – | – |
| COc1cc(N)c(Cl)cc1C(=O)NC1CC2CCC(C1)N2Cc1ccccc1 (stereo not drawn) | 6.63 | – | – | – | – |
| CCN1CCN(C)CC(NC(=O)c2cc(Br)c(N(C)C)nc2OC)C1 (stereo not drawn) | – | 83 | – | – | – |
| COc1cc(N)c(Cl)cc1C(=O)NC1CCN2CCCC1C2 (stereo not drawn) [RENZAPRIDE] | 7.39 | – | – | – | pKi [5]: 8.28; pKi [6]: < 5.00 |
| CCN1CCN(C)CC(NC(=O)c2cc(Cl)cn3ccnc23)C1 (stereo not drawn) | – | – | 6.83 | < 6.00 | – |
| CCN1CCN(C)C[C@H](NC(=O)c2cc(Br)c(NC)nc2OC)C1 | – | 47 | 8.89 | 6.91 | pIC50 [7]: < 6.00; pIC50 [8]: 7.84 |
| CCN1CCN(C)C[C@@H](NC(=O)c2cc(Br)c(NC)nc2OC)C1 | – | 100 | 8.92 | 8.16 | pIC50 [9]: < 5.00; ED50 [10, 17]: 0.12 mg/kg; pIC50 [8]: 8.95 |
| CCOc1cc(N)c(Cl)cc1C(=O)NCC1CN(Cc2ccc(F)cc2)CCO1 (stereo not drawn) [MOSAPRIDE] | 7.16 | – | – | – | pKi [5]: 5.92; pKi [6]: < 5.00 |
| COc1cc(N)c(Cl)cc1C(=O)NC1CC2CCC(C1)N2C (stereo in doubt) | 7.32 | – | – | – | – |
| CNc1nc(OC)c(C(=O)NC2CN(C)CCN(C3CC3)C2)cc1Br (stereo not drawn) | – | 14 | 9.12 | 7.33 | – |
| CCN1CCN(C2CC2)CC(NC(=O)c2cc(Br)c(NC)nc2OC)C1 (stereo not drawn) | – | 25 | 9.16 | 7.89 | – |

| SMILES | pKi [1] | inhibition in vivo at 1 mg/kg [2] [%] | pIC50 [3] | pIC50 [4] | further results |
| --- | --- | --- | --- | --- | --- |
| CCN1CCN(CC)CC(NC(=O)c2cc(Br)c(NC)nc2OC)C1 | – | 69 | 9.23 | 7.68 | – |
| CCN1CCN(C)CC(NC(=O)c2cnc(NC)nc2OC)C1 (stereo not drawn) | – | – | – | < 6.00 | pIC50 [11]: 6.80 |
| CCNc1nc(OC)c(C(=O)NC2CN(C)CCN(CC)C2)cc1Cl (stereo not drawn) | – | 42 | – | – | – |
| CCN(CC)CCNC(=O)c1cc(Cl)c(N)cc1OC [METOCLOPRAMIDE] | 6.26 | 100 | 6.64 | – | pIC50 [9]: 6.04; pKi [5]: 6.68; ED50 [10, 17]: 0.45 mg/kg; pIC50 [8]: 7.21 |
| CCN1CCN(C)CC(NC(=O)c2cc(Cl)cc3c2OCC3)C1 (stereo not drawn) | – | – | 7.52 | < 6.00 | – |
| CCN1CCN(C)C[C@@H](NC(=O)c2cc(Cl)c(N)c3c2OCC3)C1 | – | – | 8.43 | 6.20 | – |
| CCN1CCN(C)CC(NC(=O)c2cc(Cl)cc3c2OCC(=O)N3C)C1 (stereo not drawn) | – | – | 7.41 | < 6.00 | – |
| CCOc1nc(NC)c(Br)cc1C(=O)NC1CN(C)CCN(CC)C1 (stereo not drawn) | – | – | 8.83 | 7.06 | – |
| COc1cc(N)c(Cl)cc1C(=O)NC[C@@H]1CCN2CCC[C@@H]12 | 7.68 | – | – | – | pKi [12]: < 5.00 |
| O=c1[nH]c2ccccc2n1CCCN1CCC(n2c(=O)[nH]c3cc(Cl)ccc32)CC1 [DOMPERIDONE] | – | – | – | – | pIC50 [13]: < 6.00 |
| CCN1CCN(C)C[C@@H](NC(=O)c2cc(Cl)c(NC)cc2OC)C1 | – | 100 | – | – | pIC50 [13]: < 6.00; ED50 [10, 17]: 0.13 mg/kg; ED50 ([10]; dose 1 mg/kg): 0.13 mg/kg; pIC50 [14]: 7.82 |
| COc1cc(N)c(Cl)cc1C(=O)NCCN(C)Cc1ccccc1 | 6.06 | – | – | – | pKi [5]: < 6.00; pKi [6]: 7.61 |
| CCN1CCN(CC)CC(NC(=O)c2cc(Cl)c(NC)nc2OC)C1 | – | 53 | 9.19 | 7.56 | – |
| COc1cc(N)c(Cl)cc1C(=O)NC1CN(C)CCN(Cc2ccccc2)C1 (stereo not drawn) | – | – | – | – | pIC50 [15]: 8.68; pIC50 [13]: < 6.00; pIC50 [16]: < 6.00 |
| COc1cc(N)c(Cl)cc1C(=O)N[C@@H]1CN2CCC1CC2 | 6.42 | – | – | – | – |
| CCN1CCN(C)CC(NC(=O)c2[nH]nc3ccccc23)C1 (stereo not drawn) | – | – | 8.18 | < 6.00 | – |
| COc1cc(N)c(Cl)cc1C(=O)NC1CCN(Cc2ccccc2)CC1 [CLEBOPRIDE] | 6.98 | – | – | – | – |
